The first assay has as its target T1, Cholesteryl ester transfer protein (Homo sapiens, UniProt P11597).
T1 sequence (P11597 whole entry): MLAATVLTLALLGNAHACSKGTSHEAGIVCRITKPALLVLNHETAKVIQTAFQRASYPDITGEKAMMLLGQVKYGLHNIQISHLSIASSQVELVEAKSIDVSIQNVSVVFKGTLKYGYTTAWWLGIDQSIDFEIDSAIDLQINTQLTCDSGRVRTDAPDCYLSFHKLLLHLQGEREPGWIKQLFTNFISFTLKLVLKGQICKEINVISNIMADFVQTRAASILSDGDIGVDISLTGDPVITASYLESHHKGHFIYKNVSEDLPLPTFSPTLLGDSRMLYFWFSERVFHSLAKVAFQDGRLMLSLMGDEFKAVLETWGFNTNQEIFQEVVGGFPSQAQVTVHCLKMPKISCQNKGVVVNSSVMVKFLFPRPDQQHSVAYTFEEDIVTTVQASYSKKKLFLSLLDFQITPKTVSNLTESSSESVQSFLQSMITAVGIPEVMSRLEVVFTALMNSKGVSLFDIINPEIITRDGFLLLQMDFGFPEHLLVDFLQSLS
The assay is described as follows: Inhibition of full-length human recombinant CETP expressed in CHO cells by BODIPY-CE fluorescence assay.
Conditions: not given
It is filed as cell-based.
As a reminder, the IC50 is the point on the concentration scale where inhibition reaches its midpoint. On to `O=C(CCN(Cc1ccc(F)cc1)c1ccc(Cl)c(C(F)(F)F)c1)N1CCN(c2ccccc2)CC1`, for which the IC50 was found to be 37.8 µM.
Regarding `CCCCN(CC1CC1)C(=O)CCN(Cc1ccc(F)cc1)c1ccc(Cl)c(Cl)c1`, the IC50 is above 50 µM.
On the same count and under the same terms, in the case of `O=C(CCN(Cc1ccc(F)cc1)c1ccc(Cl)c(Cl)c1)N1CCN(c2ccccc2)CC1` it was 5.2 µM; in that of `COc1ccc(N2CCN(C(=O)CCN(Cc3ccc(F)cc3)c3ccc(Cl)c(Cl)c3)CC2)cc1`, 3.5 µM; in that of `O=C(CCN(Cc1ccc(F)cc1)c1ccc(Cl)c(Cl)c1)NC1CC1`, above 50 µM.
Still for that read-out and setting: with `O=C(CCN(Cc1ccc(F)cc1)c1ccc(Cl)c(Cl)c1)N1CCN(c2ncccn2)CC1` the figure was 11.8 µM; with `Cc1cc(N(CCC(=O)N2CCN(c3ccccc3)CC2)Cc2ccc(F)cc2)ccc1Br`, 13.9 µM; with `COc1ccc(N2CCN(C(=O)CCN(Cc3ccc(F)cc3)c3cccc(-c4ccccc4)c3)CC2)cc1`, 7.3 µM.
For `CCOC(=O)c1ccc(N2CCN(C(=O)CCN(Cc3ccc(F)cc3)c3cccc(-c4ccccc4)c3)CC2)cc1`, the IC50 was 3.1 µM.
Same read-out and setting: in the case of `COc1ccc(N2CCN(C(=O)CCN(Cc3ccc(F)cc3)c3cccc(Oc4ccccc4)c3)CC2)cc1` it was 2.8 µM; in that of `CC(C)(C)NC(=O)CCN(Cc1ccc(F)cc1)c1ccc(Cl)c(Cl)c1`, 29.6 µM.
Still for that read-out and setting: in the case of `CCc1cc(N(CCC(=O)N2CCN(c3ccccc3)CC2)Cc2ccc(F)cc2)ccc1Cl` it was 19.5 µM.
The same measure, in the same setting: with `O=C(CCN(Cc1ccc(F)cc1)c1cccc(-c2ccccc2)c1)N1CCN(c2ccccc2)CC1` the figure was 11.3 µM.
As to `O=C(CCN(Cc1ccc(F)cc1)c1ccc(Cl)c(Cl)c1)NC1CCCCC1`, the IC50 is 10.7 µM.
Regarding `O=C(CCN(Cc1ccc(F)cc1)c1ccc(Cl)c(Cl)c1)N1CCOCC1`, the IC50 came to 14.2 µM.
On the same count and under the same terms, with `CCOC(=O)c1ccc(N2CCN(C(=O)CCN(Cc3ccc(F)cc3)c3ccc(Cl)c(Cl)c3)CC2)cc1` the figure was 2.8 µM.

For the next assay, the system named is Syrian golden hamster. The experiment in a line: Antidyslipidemic activity in high cholesterol/lipid diet fed golden syrian hamster assessed as increase in HDL-cholesterol levels at 30 mg/kg/day, po administered for 2 weeks relative to control. It is filed as functional, Mesocricetus auratus.
Conditions: not given
In outline: (§1)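 Male Golden Syrian hamsters (8 weeks old, 120-130 g) were randomized by weight into control and treated groups (n = 6). Dyslipidemia was induced with a high cholesterol and lipid diet for 5 weeks. Dosing was oral at 30 mg/kg/day for two weeks in ethanol/cremophor/saline 5:5:90. Blood was drawn from the orbit, and serum lipid levels were compared with controls.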
With `CCOC(=O)c1ccc(N2CCN(C(=O)CCN(Cc3ccc(F)cc3)c3cccc(Oc4ccccc4)c3)CC2)cc1`, the Activity stood at 21.7%.

The species entered for the next assay is Homo sapiens. The assay is described as follows: Reduction in LDL-cholestrol levels in mild dyslipidemia patient at 5 to 10 mg.
Conditions: not given
More on the design: scale not given: the % may be the effect or the level left. The assay is classed as functional.
With `CCOC(=O)N1c2ccc(C(F)(F)F)cc2[C@@H](N(Cc2cc(C(F)(F)F)cc(C(F)(F)F)c2)c2ncc(OCCCC(=O)O)cn2)C[C@H]1CC` [OBICETRAPIB], the Activity is listed as 45.3%.

The target of a further assay is Cholesteryl ester transfer protein (Homo sapiens) (UniProt P11597). The experiment in a line: Inhibition of recombinant CETP by BODIPY-CE fluorescence assay.
Conditions: not given
On to `COc1ccc(C(CC(=O)c2ccccc2)Nc2ccc(Cl)cc2)cc1OC` (configuration not stated), for which the IC50 was determined as 8.06 µM.

In another assay the test system is Homo sapiens. The experiment in a line: In vivo inhibition of CETP in human whole plasma at 120 mg for 14 days. It is filed as functional, organism-based. The note with it: 336 h.
For the compound `CCOC(=O)N1c2ccc(C(F)(F)F)cc2[C@@H](N(Cc2cc(C(F)(F)F)cc(C(F)(F)F)c2)C(=O)OC)C[C@H]1CC` [TORCETRAPIB], the IC50 stood at 0.05 µM.

The species named for a further assay is Homo sapiens. The assay is described as follows: Increase in HDL-cholestrol levels in mild dyslipidemia patient at 10 mg. It is filed as functional.
Conditions: not given
Take `CCOC(=O)N1c2ccc(C(F)(F)F)cc2[C@@H](N(Cc2cc(C(F)(F)F)cc(C(F)(F)F)c2)c2ncc(OCCCC(=O)O)cn2)C[C@H]1CC` [OBICETRAPIB]: the Activity is 179.1%.

In the next assay the test system is Syrian golden hamster. The experiment in a line: Antidyslipidemic activity in high cholesterol/lipid diet fed golden syrian hamster assessed as reduction in LDL-cholesterol levels at 30 mg/kg/day, po administered for 2 weeks relative to control. It is filed as functional, Mesocricetus auratus.
Conditions: not given
More on the design: scale not given: the % may be the effect or the level left. The method in brief:
as §1
`CCOC(=O)c1ccc(N2CCN(C(=O)CCN(Cc3ccc(F)cc3)c3cccc(Oc4ccccc4)c3)CC2)cc1`: the Activity stood at 24.6%.

These data come from ChEMBL document CHEMBL3784930, “Design, synthesis and biological evaluation of N,N-3-phenyl-3-benzylaminopropanamide derivatives as novel cholesteryl ester transfer protein inhibitor” (Bioorg Med Chem, 2016).
